Source: ChEMBL document CHEMBL3616436, “Synthesis, cytotoxicity and antimicrobial activity of thiourea derivatives incorporating 3-(trifluoromethyl)phenyl moiety” (Eur J Med Chem, 2015)
pEC50: −log10 of the molar value. Values after ≈ are worked out from the molar mass of the structure shown. Active and inactive are the calls of the source. The calls are words filed in the database; no cut-off is given here.

What was measured:
[1] = Cytotoxicity against African green monkey Vero 76 cells assessed as cell viability after 48 to 96 hrs by crystal violet staining; format: cell-based; details: chlorocebus sabaeus
[2] = system: Bacillus subtilis; experiment: Antimicrobial activity against Bacillus subtilis ATCC 6633 at 400 ug after 18 hrs by disc-diffusion method; format: functional; details: ATCC 6633, 18 h, read-out: IZ
How it was run: (§1)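 Disc diffusion on Mueller-Hinton II agar per CLSI; 9 mm paper discs loaded with 400 µg compound from DMSO solution, dried, placed on agar; growth inhibition zone diameter read after 18 h at 35°C.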

[3] = Cytotoxicity against BHK cells assessed as cell viability after 48 to 96 hrs by MTT assay; format: cell-based, Mesocricetus auratus; details: hamster
[4] = system: Staphylococcus aureus; experiment: Antimicrobial activity against Staphylococcus aureus ATCC 25923 at 400 ug after 18 hrs by disc-diffusion method; format: functional; details: ATCC 25923, 18 h, read-out: IZ; how it was run: as §1
[5] = system: Staphylococcus aureus; experiment: Antimicrobial activity against Staphylococcus aureus NCTC 4163 after 18 hrs by twofold serial microdilution method; format: functional; details: NCTC 4163, 18 h
[6] = system: Poliovirus 1; experiment: Antiviral activity against Poliovirus type 1 ATCC VR-1562 infected in African green monkey Vero 76 cells assessed as reduction of virus-plaque formation after 2 days by crystal violet staining; format: functional, organism-based; details: Enterovirus C, ATCC VR-1562, Vero, 48 h
[7] = system: Mycobacterium tuberculosis; experiment: Antimycobacterial activity against Mycobacterium tuberculosis H37Rv ATCC 25618; format: functional
How it was run: (§2)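 Classical test-tube successive-dilution method in Youmans' modification of Proskauer and Beck liquid medium with 10% bovine serum. Inoculum came from 14-day cultures. DMSO stock was 10 mg/mL, diluted geometrically in medium. Tubes were incubated at 37 °C. Concentrations tested were 3.1, 6.2, 12.5, 25, 50 and 100 µg/ml. MIC is the minimum concentration inhibiting growth relative to compound-free tubes.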

[8] = system: Staphylococcus aureus; experiment: Antimicrobial activity against Staphylococcus aureus ATCC 6538 after 18 hrs by twofold serial microdilution method; format: functional; details: ATCC 6538, 18 h
[9] = system: Staphylococcus aureus; experiment: Antimicrobial activity against Staphylococcus aureus ATCC 29213 after 18 hrs by twofold serial microdilution method; format: functional; details: ATCC 29213, 18 h
[10] = system: Staphylococcus aureus; experiment: Antimicrobial activity against Staphylococcus aureus NCTC 4163 at 400 ug after 18 hrs by disc-diffusion method; format: functional; details: NCTC 4163, 18 h, read-out: IZ; how it was run: as §1
[11] = system: Micrococcus luteus; experiment: Antimicrobial activity against Micrococcus luteus ATCC 9341 at 400 ug after 18 hrs by disc-diffusion method; format: functional; details: ATCC 9341, 18 h, read-out: IZ; how it was run: as §1
[12] = system: Staphylococcus aureus; experiment: Antimicrobial activity against Staphylococcus aureus ATCC 6538 at 400 ug after 18 hrs by disc-diffusion method; format: functional; details: ATCC 6538, 18 h, read-out: IZ; how it was run: as §1
[13] = system: Mycobacterium tuberculosis; experiment: Antimycobacterial activity against drug-sensitive Mycobacterium tuberculosis Spec. 192; format: functional; how it was run: as §2
[14] = system: Enterococcus faecalis; experiment: Antimicrobial activity against Enterococcus faecalis ATCC 29212 at 400 ug after 18 hrs by disc-diffusion method; format: functional; details: ATCC 29212, 18 h, read-out: IZ; how it was run: as §1
[15] = system: Vaccinia virus; experiment: Antiviral activity against Human Vaccinia virus ATCC VR-1549 infected in African green monkey Vero 76 cells assessed as reduction of virus-plaque formation after 3 days by crystal violet staining; format: functional, organism-based; details: Orthopoxvirus vaccinia, ATCC VR-1549, Vero, 72 h
[16] = system: Yellow fever virus; experiment: Antiviral activity against Yellow fever virus 17D infected in BHK cells assessed as protection against virus-induced cytopathogenicity after 3 to 4 days by MTT assay; format: functional, cell-based
[17] = system: Human alphaherpesvirus 1; experiment: Antiviral activity against Human herpesvirus 1 KOS ATCC VR-1493 infected in African green monkey Vero 76 cells assessed as reduction of virus-plaque formation after 3 days by crystal violet staining; format: functional, organism-based; details: Human alphaherpesvirus 1, KOS ATCC VR1493, Vero, 72 h
How it was run: (§3)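 Plaque reduction: Vero-76 at 2x10^5 cells/well grown to confluent monolayers, infected 2 h at 50–100 PFU/well; after removing unadsorbed virus, overlay of D-MEM, 1% inactivated FBS, 0.75% methylcellulose with or without serial compound dilutions; 3 days at 37°C, fixed and stained with crystal violet in 50% ethanol, plaques counted; EC50 by linear regression.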

[18] = system: Human immunodeficiency virus 1; experiment: Antiviral activity against HIV1 3B infected in human MT4 cells assessed as protection against virus-induced cytopathogenicity by MTT assay; format: functional, organism-based; details: Human immunodeficiency virus 1, 3B
[19] = system: Staphylococcus aureus; experiment: Antimicrobial activity against Staphylococcus aureus ATCC 29213 at 400 ug after 18 hrs by disc-diffusion method; format: functional; details: ATCC 29213, 18 h, read-out: IZ; how it was run: as §1
[20] = system: Vesicular stomatitis virus; experiment: Antiviral activity against Vesicular stomatitis virus ATCC VR 1540 infected in African green monkey Vero 76 cells assessed as reduction of virus-plaque formation after 2 days by crystal violet staining; format: functional, organism-based; details: ATCC VR 1540, Vero, 48 h
[21] = Antiviral activity against Bovine viral diarrhea virus 1-NADL ATCC VR-534 infected in MDBK cells assessed as protection against virus-induced cytopathogenicity after 3 to 4 days by MTT assay; format: functional, cell-based; details: Bovine viral diarrhea virus isolates and strains, ATCC VR-534, MDBK
How it was run: (§4)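 Cells seeded in 96-well plates (BHK 5x10^4, MDBK 3x10^4 cells/well), grown overnight to confluence, infected at m.o.i. 0.01 (BHK for Reo-1, MDBK for BVDV); serial compound dilutions in maintenance medium with 0.5% inactivated FBS added after 1 h; viability by MTT after 3–4 days at 37°C; EC50 for 50% protection by linear regression.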

[22] = Cytotoxicity against human MT4 cells; format: cell-based
[23] = system: Coxsackievirus B5; experiment: Antiviral activity against Human coxsackievirus B5 ATCC VR-29 infected in African green monkey Vero 76 cells assessed as reduction of virus-plaque formation after 3 days by crystal violet staining; format: functional, organism-based; details: Enterovirus B, ATCC VR-29, Vero, 72 h; how it was run: as §3
[24] = system: Staphylococcus aureus; experiment: Antimicrobial activity against Staphylococcus aureus ATCC 25923 after 18 hrs by twofold serial microdilution method; format: functional; details: ATCC 25923, 18 h
[25] = Cytotoxicity against bovine MDBK cells assessed as cell viability after 48 to 96 hrs by MTT assay; format: cell-based, Bos taurus; details: cattle
[26] = system: Staphylococcus epidermidis; experiment: Antimicrobial activity against Staphylococcus epidermidis ATCC 35984 after 18 hrs by twofold serial microdilution method; format: functional; details: ATCC 35984, 18 h
[27] = system: Staphylococcus epidermidis; experiment: Antimicrobial activity against Staphylococcus epidermidis ATCC 12228 after 18 hrs by twofold serial microdilution method; format: functional; details: ATCC 12228, 18 h
[28] = system: Proteus vulgaris; experiment: Antimicrobial activity against Proteus vulgaris NCTC 4635 at 400 ug after 18 hrs by disc-diffusion method; format: functional; how it was run: as §1
[29] = system: Enterococcus hirae; experiment: Antimicrobial activity against Enterococcus hirae ATCC 10541 at 400 ug after 18 hrs by disc-diffusion method; format: functional; details: ATCC 10541, 18 h, read-out: IZ; how it was run: as §1
[30] = system: Mammalian orthoreovirus 1; experiment: Antiviral activity against Reovirus type-1 ATCC VR-214 infected in BHK cells assessed as protection against virus-induced cytopathogenicity after 3 to 4 days by MTT assay; format: functional, cell-based; details: Mammalian orthoreovirus 1, ATCC VR-214, BHK; how it was run: as §4
[31] = system: Staphylococcus epidermidis; experiment: Antimicrobial activity against Staphylococcus epidermidis ATCC 12228 at 400 ug after 18 hrs by disc-diffusion method; format: functional; details: ATCC 12228, 18 h, read-out: IZ; how it was run: as §1
[32] = system: Bacillus cereus; experiment: Antimicrobial activity against Bacillus cereus ATCC 11778 at 400 ug after 18 hrs by disc-diffusion method; format: functional; details: ATCC 11778, 18 h, read-out: IZ; how it was run: as §1
[33] = system: Staphylococcus epidermidis; experiment: Antimicrobial activity against Staphylococcus epidermidis ATCC 35984 at 400 ug after 18 hrs by disc-diffusion method; format: functional; details: ATCC 35984, 18 h, read-out: IZ; how it was run: as §1
[34] = system: Micrococcus luteus; experiment: Antimicrobial activity against Micrococcus luteus ATCC 10240 at 400 ug after 18 hrs by disc-diffusion method; format: functional; details: ATCC 10240, 18 h, read-out: IZ; how it was run: as §1

SMILES: Nc1nc2c(ncn2COCCO)c(=O)[nH]1 [ACYCLOVIR]
- CC50 [1]: 13 µM

SMILES: FC(F)(F)c1cccc(NC(=S)NCc2ccco2)c1
- zone of inhibition at 400 µg/disc [2]: 15 mm
- CC50 [3]: 48 µM
- zone of inhibition at 400 µg/disc [4]: 14 mm
- MIC [5]: 256 µg/mL (≈ 852 µM)
- pEC50 [6]: < 4.30
- MIC [7]: > 100 µg/mL
- MIC [8]: 256 µg/mL (≈ 852 µM)
- MIC [9]: 256 µg/mL (≈ 852 µM)
- zone of inhibition at 400 µg/disc [10]: 14 mm
- zone of inhibition at 400 µg/disc [11]: 13 mm
- zone of inhibition at 400 µg/disc [12]: 14 mm
- MIC [13]: > 100 µg/mL
- zone of inhibition at 400 µg/disc [14]: 0 mm
- pEC50 [15]: < 4.30
- pEC50 [16]: < 4.32
- pEC50 [17]: < 4.30
- pEC50 [18]: < 4.37
- zone of inhibition at 400 µg/disc [19]: 19 mm
- pEC50 [20]: < 4.30
- pEC50 [21]: < 4.00
- CC50 [22]: 43 µM
- pEC50 [23]: < 4.30
- MIC [24]: 256 µg/mL (≈ 852 µM)
- CC50 [25]: > 100 µM
- MIC [26]: 512 µg/mL (≈ 1700 µM)
- MIC [27]: 256 µg/mL (≈ 852 µM)
- inhibition zone (IZ) [28]: inactive
- CC50 [1]: 50 µM
- zone of inhibition at 400 µg/disc [29]: 13 mm
- pEC50 [30]: < 4.32
- zone of inhibition at 400 µg/disc [31]: 12 mm
- zone of inhibition at 400 µg/disc [32]: 13 mm
- zone of inhibition at 400 µg/disc [33]: 13 mm
- zone of inhibition at 400 µg/disc [34]: 13 mm

SMILES: FC(F)(F)c1cccc(NC(=S)Nc2ccc(Cl)c(Cl)c2)c1
- CC50 [3]: 9.5 µM
- CC50 [22]: 9 µM
- CC50 [25]: 10 µM
- CC50 [1]: 16 µM
